Data as given in PMC10195017 (Journal of Immunotherapy and Precision Oncology, 2023).
Entries after “also recorded” stand apart in the source; their conditions may differ. Read-outs that look alike come from different tables or passages of the source.

Legend:
Tregs [1] = conditions: mice; 8 mg/kg twice a day IP and 16 mg/kg every day IP; cited from earlier work
pKa = format: physicochemical
[2] = Octanol-water partition coefficient; format: physicochemical
Aqueous solubility = format: physicochemical
Caco-2 = Caco-2 permeability; format: in vitro ADME; conditions: Caco-2 assay
P-gp = P-gp (Homo sapiens, UniProt P08183); assay: MDCK-MDR1 permeability; format: in vitro ADME
Sequence of P-gp (P08183 whole entry): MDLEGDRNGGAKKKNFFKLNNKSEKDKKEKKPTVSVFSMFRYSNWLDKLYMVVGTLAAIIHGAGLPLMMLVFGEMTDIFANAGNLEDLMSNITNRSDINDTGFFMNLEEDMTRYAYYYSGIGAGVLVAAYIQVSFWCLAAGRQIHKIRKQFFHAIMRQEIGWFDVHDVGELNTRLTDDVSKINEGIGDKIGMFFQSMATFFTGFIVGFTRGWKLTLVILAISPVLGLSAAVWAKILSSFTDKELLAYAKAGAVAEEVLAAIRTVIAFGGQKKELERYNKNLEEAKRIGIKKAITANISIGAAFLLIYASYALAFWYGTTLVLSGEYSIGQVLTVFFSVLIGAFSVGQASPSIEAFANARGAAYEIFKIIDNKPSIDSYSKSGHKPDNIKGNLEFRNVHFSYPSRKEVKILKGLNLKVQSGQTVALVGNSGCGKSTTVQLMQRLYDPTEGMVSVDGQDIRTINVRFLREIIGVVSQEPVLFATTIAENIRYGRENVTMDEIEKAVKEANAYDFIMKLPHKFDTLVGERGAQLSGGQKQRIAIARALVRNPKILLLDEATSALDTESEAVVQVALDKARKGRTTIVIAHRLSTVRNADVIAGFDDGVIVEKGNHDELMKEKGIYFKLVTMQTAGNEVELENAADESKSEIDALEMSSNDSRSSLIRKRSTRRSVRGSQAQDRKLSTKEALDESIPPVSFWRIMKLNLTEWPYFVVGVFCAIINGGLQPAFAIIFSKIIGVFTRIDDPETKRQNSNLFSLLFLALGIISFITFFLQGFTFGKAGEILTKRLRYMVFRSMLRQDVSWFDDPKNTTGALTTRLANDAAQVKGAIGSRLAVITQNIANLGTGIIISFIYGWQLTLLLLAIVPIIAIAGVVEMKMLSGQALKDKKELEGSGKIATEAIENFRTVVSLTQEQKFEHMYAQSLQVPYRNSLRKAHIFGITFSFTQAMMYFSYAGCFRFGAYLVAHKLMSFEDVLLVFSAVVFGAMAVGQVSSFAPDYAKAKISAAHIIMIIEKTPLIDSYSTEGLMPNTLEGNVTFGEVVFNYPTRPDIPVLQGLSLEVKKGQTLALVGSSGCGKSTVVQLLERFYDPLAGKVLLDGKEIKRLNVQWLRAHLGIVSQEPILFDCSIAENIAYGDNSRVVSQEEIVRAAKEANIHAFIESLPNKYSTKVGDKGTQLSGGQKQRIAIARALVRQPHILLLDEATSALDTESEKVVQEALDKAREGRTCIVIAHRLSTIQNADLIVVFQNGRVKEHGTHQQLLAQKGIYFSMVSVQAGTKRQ

[3] = Plasma pharmacokinetics in male C57BL/6J mice after a single dose; format: in vivo; conditions: non-tumor-bearing animals
MALT1 [4] = conditions: cited from earlier work
Tregs [5] = conditions: rats; efficacious treatment; cited from earlier work
Tregs [6] = conditions: dogs; efficacious treatment; cited from earlier work
D4M.3A = assay: In vivo tumor growth, D4M.3A syngeneic tumor model; design: species or system C57BL/6J mice; conditions: for tumor growth, comparison of both salt forms: 32 mg/kg IP, QD, D4M.3A tumor-challenged mice, with and without anti-PD-1; for tumor growth, combination effect: combination with anti-PD-1, D4M.3A model; for tumor growth response: monotherapy, poorly immunogenic D4M.3A model, high doses of MPT-0118 or MPT-0308
How it was run: (§1)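 Mice were 6-week-old male C57BL/6J, n = 10 per cohort. Tumor cells were trypsinized and spun 400g for 5 min, then put into the right hind flank: MC38 1 × 10^6 in 50:50 Cultrex:PBS, D4M.3A 1 × 10^6 in PBS, B16.F10 0.5 × 10^6 in HBSS. Test compound given once daily IP or by oral gavage from day 7 (B16.F10), 8 (MC38) or 9 (D4M.3A). Anti-PD-1, 200 μg IP ×3, every other day, 6 h after compound. Caliper volume = w² × l/2. Two-way ANOVA/Bonferroni on last treatment day.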

B16.F10 = assay: In vivo tumor growth, B16.F10 syngeneic tumor model; design: species or system C57BL/6J mice; conditions: combination with anti-PD-1
How it was run: as §1

tumor-infiltrating Tregs = assay: Flow cytometry of tumor-infiltrating Tregs in D4M.3A-injected mice; format: in vivo, C57BL/6J mice; conditions: combination therapy with anti-PD-1; D4M.3A tumors; mean ± SEM; pooled MPT-0118 and MPT-0308 (n = 16)
[7] = Plasma and tumor pharmacokinetics at steady-state in D4M.3A tumor-bearing mice; format: in vivo, C57BL/6J mice; conditions: 64 mg/kg/day oral, steady-state after 21 days
How it was run: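 Male C57BL/6J mice bearing D4M.3A tumors were pretreated for 21 days with the test compound (succinate salt) at 64 mg/kg orally. Plasma and tumor drug concentrations were then measured at steady state.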

circulating Tregs = assay: Circulating Treg frequencies in non-tumor-bearing rats; format: in vivo, Harlan Sprague Dawley rats; conditions: 30 mg/kg orally, daily, 15 days; female rats; vs vehicle
How it was run: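 Female Harlan Sprague Dawley rats, non-tumor-bearing, received the test compound at 30 mg/kg orally once daily for 15 days, with a vehicle group (n = 5 per cohort). Blood was drawn from the same animals on days −1, 3, 5, 7, 10 and 14. After red cell lysis, samples got viability dye, CD3/CD4/CD8/CD25 surface staining, fixation and permeabilization, and FoxP3 staining. Tregs (CD3+CD4+CD8α−FoxP3+) were counted as % of CD4+ cells and normalized to day −1 (100%). Unpaired t test per time point […].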

PDOTS = assay: Viability of patient-derived organotypic tumor spheroids; format: cell-based, human; conditions: 5 μM in combination with anti-PD-1, + αIFNγ 10 μg/mL
How it was run: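 Colorectal cancer and melanoma resection samples were made into organotypic spheroids that kept their native immune cells. These were embedded in collagen in a 3D microfluidic device and cultured 5–7 days in DMEM with the test compound (3–5 μM). Arms were ± pembrolizumab 250 μg/mL, each ± anti-human IFNγ 10 μg/mL. Viability was measured by Hoechst 33342/propidium iodide imaging (45 min, 37 °C, 5% CO2) as live cell area. Results were given as percent change versus untreated control.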

MC38 = assay: In vivo tumor growth, MC38 syngeneic tumor model; design: species or system C57BL/6J mice
How it was run: as §1

MALT1 [8] = target: T1, MALT1 (Mus musculus, UniProt Q2TBA3); assay: MALT1-cleaved CYLD-ct flow cytometry assay in murine CD4+ T cells; format: cell-based; conditions: for MALT1 inhibition: murine CD4+ T cells
T1 sequence (Q2TBA3 1-832): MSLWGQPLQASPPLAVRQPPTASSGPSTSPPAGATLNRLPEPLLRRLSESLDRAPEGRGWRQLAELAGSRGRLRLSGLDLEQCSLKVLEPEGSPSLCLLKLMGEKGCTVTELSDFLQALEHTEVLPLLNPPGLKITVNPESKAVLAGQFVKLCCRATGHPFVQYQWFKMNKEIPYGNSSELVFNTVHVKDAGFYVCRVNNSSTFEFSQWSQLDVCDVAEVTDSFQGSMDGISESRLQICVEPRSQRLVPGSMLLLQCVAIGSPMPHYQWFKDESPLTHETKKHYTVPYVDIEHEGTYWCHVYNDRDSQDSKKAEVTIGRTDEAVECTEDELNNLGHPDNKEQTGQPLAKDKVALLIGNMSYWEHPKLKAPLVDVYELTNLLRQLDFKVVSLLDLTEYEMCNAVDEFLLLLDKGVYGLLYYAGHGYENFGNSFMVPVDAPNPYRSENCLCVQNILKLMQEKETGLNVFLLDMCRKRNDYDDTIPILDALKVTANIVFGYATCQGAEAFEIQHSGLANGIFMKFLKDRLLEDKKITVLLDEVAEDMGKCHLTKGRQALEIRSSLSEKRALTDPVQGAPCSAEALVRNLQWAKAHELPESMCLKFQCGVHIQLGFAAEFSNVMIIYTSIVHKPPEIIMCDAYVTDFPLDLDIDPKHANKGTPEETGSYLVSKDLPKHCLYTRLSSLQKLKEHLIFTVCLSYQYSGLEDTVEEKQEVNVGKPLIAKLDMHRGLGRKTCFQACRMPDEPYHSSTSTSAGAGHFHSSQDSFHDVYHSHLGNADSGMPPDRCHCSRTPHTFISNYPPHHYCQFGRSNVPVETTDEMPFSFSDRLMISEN
How it was run: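 Murine CD4+ T cells were treated with a dose titration of the test compound or DMSO, then stimulated with PMA plus ionomycin. MALT1 activity was read by flow cytometry as the CYLD C-terminal cleavage product. Detection used the in-house neoepitope monoclonal 25F10, which recognizes both human and mouse cleaved CYLD. Median fluorescence intensity was compared with DMSO-treated cells. n = 3, mean ± SEM.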

[9] = system: D4M.3A murine melanoma tumor spheroids; assay: Viability of cell-line-derived D4M.3A tumor spheroids; format: cell-based, mouse; conditions: doses up to 10 μM; day 4
How it was run: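 D4M.3A cell-line-derived tumor spheroids were embedded in collagen in a 3D microfluidic device (gel set 30 min, 37 °C). They were cultured in DMEM with the test compound at 0.3–10 μM for 4 days. Live/dead staining used Hoechst 33342/propidium iodide (45 min, 37 °C, 5% CO2), followed by fluorescence imaging and total raw cell area per dye. Live signal was expressed as percent change or log2 fold change relative to untreated control.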

MC38 MDOTS = assay: Viability of MC38 MDOTS; format: cell-based, mouse; conditions: day 6
How it was run: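 MC38-derived spheroids kept their resident immune cells. They were mixed with collagen, loaded into the central gel region of a 3D microfluidic device, and set for 30 min at 37 °C. They were then hydrated with DMEM containing test compound 3 μM ± anti-mouse IFNγ 10 μg/mL, or anti-IFNγ alone, for 6 days. Viability was read by Hoechst 33342/propidium iodide staining (45 min, 37 °C, 5% CO2) and fluorescence imaging of total cell area per dye. Live signal was expressed as percent or log2 fold change versus control.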

SMILES: CN1CCCC(CN2c3ccccc3Sc3ccccc32)C1 (racemic) [mepazine racemate, mepazine]
- Treg frequencies in peripheral blood (Tregs [1]): no effect

SMILES: CN1CCC[C@H](CN2c3ccccc3Sc3ccccc32)C1 [(S)-mepazine]
- pKa (pKa): 9.2
- logP [2]: 5.29
- solubility (in words) (Aqueous solubility): apparent pH-dependent solubility
- mean apparent AB permeability coefficient (Caco-2): 13.73 ± 0.15 × 10^−6 cm/s
- P-gp substrate (P-gp): not a P-gp substrate
- Tmax [3]: ≤ 2 h

SMILES: CO[C@@H](C)c1c(NC(=O)Nc2ccnc(C(F)(F)F)c2)cnc2cc(Cl)nn12 [MLT-943]
- IC50 (MALT1 [4]): < 10 nM
- Treg numbers (Tregs [5]): rapid reduction of Tregs
- pathology developing after Treg reduction (Tregs [5]): reversible immune dysregulation, polyendocrinopathy, enteropathy, X-linked (IPEX)-like pathology
- Treg numbers (Tregs [6]): rapid reduction of Tregs

SMILES: CN1CCC[C@H](CN2c3ccccc3Sc3ccccc32)C1.O=C(O)CCC(=O)O [MPT-0118, (S)-mepazine succinate]
- tumor growth, comparison of both salt forms (D4M.3A): comparable effects on tumor growth
- tumor growth, combination effect (D4M.3A): clear synergy
- tumor growth response (D4M.3A): consistently responded
- tumor growth, combination effect (B16.F10): clear synergy
- frequency of IFNγ+ Tregs (percentage of total tumor-infiltrating Tregs) (tumor-infiltrating Tregs): 8.9 ± 1.01%
- peak concentrations in mouse plasma [7]: ≤ 1.3 µM
- drug concentrations in tumor tissue ([7]; over the following 24 hours): 3 to 10 µM
- circulating Treg frequencies (circulating Tregs): No change; also recorded: no effect
- effects on PDOTS with anti-IFNγ neutralizing antibody (PDOTS): reversed

SMILES: CN1CCC[C@H](CN2c3ccccc3Sc3ccccc32)C1.Cl [MPT-0308, (S)-mepazine hydrochloride]
- tumor growth, combination effect (MC38; high dose in combination with anti-PD-1, MC38 model): additive effect
- tumor growth (MC38; monotherapy, immunogenic MC38 model): significant inhibition of tumor growth
- tumor growth, comparison of both salt forms (D4M.3A): comparable effects on tumor growth
- tumor growth, combination effect (D4M.3A): clear synergy
- tumor growth response (D4M.3A): consistently responded
- tumor growth, combination effect (B16.F10): clear synergy
- frequency of IFNγ+ Tregs (percentage of total tumor-infiltrating Tregs) (tumor-infiltrating Tregs): 8.9 ± 1.01%
- MALT1 inhibition (MALT1 [8]; 3 μM): roughly 75%
- MALT1 inhibition (MALT1 [8]; 10 μM): ~95%
- IC50 (MALT1 [8]; read-out: IC50 (MALT1-cleaved CYLD-ct), murine splenic CD4+ T cells stimulated with PMA/ionomycin): 1130 nM
- viability of tumor spheroids lacking immune cells and tumor stroma [9]: not affected
- antitumor activity in MDOTS with anti-IFNγ neutralizing antibody (MC38 MDOTS; 3 μM + anti-mouse IFNγ 10 μg/mL): reversed
- antitumor activity in MDOTS (MC38 MDOTS; 3 μM): active
